Measurements gathered from unrelated publications.
Protocols differ between the studies behind these lines.
Target: Maternal embryonic leucine zipper kinase (MELK, Homo sapiens, UniProt Q14680)

For `Cc1nn(C)cc1-c1nc2c(N3CCN(Cc4ccc(Cl)cc4)CC3)c(Cl)cnc2[nH]1`, the remaining binding was 100% (binding, competition with immobilised ligand; 1 µM).
`O=c1[nH]c2ccccc2n1C1CCN(Cc2ccc(-c3[nH]c4cc5ncnc5cc4nc3-c3ccccc3)cc2)CC1` gave a remaining signal of 110% (cell-free assay; 0.5 µM).
`N#CC1(c2ccccn2)CCN(Cc2cc(C(=O)O)c(=O)n3ccccc23)CC1` gave a remaining binding of 55% (cell-free assay, competition with immobilised ligand; 1 µM).
`CC(C)(C)c1cc(C=C(C#N)C#N)cc(Br)c1O` has a remaining activity of 91.6% (enzyme activity, inhibitor; 0.5 µM).
`COc1ncccc1-c1cnn2ccc(N3CCN(C(=O)OC(C)C)CC3)nc12` gave a remaining binding of 97% (binding, competition with immobilised ligand; 1 µM).
The inhibition of `Cn1cc(-c2cccc(N3CCc4c(sc5c4CC(C)(C)C5)C3=O)c2CO)cc(Nc2ccncn2)c1=O` is reported as 5% (enzyme activity, inhibitor; 1 µM).
`Cn1cncc1[C@@](O)(COc1ccc(C#N)cc1-c1ccc(OC(F)(F)F)cc1)c1ccc(C#N)cc1` has a remaining binding of 79% (cell-free assay, competition with immobilised ligand; 1 µM).
The inhibition of `Cn1cc(-c2cc(F)cc(N3CCn4c(cc5c4CCCC5)C3=O)c2CO)cc(Nc2ccc(N3CCN(C4COC4)CC3)cn2)c1=O` is reported as 16% (enzyme activity, inhibitor; 0.1 µM).
`COc1cc(Nc2ncc(F)c(Nc3ccc4c(n3)NC(=O)C(C)(C)O4)n2)cc(OC)c1OC` gave an inhibition of 71% (binding, competition with immobilised ligand; 10 µM).
